Measured values published in ChEMBL document CHEMBL1152545, “Fluorinated indazoles as novel selective inhibitors of nitric oxide synthase (NOS): synthesis and biological evaluation” (Bioorg Med Chem, 2009).

Assays:
[1] = biological target: Nitric oxide synthase, inducible (Rattus norvegicus) (UniProt Q06518); experiment: Inhibition of Wistar rat NOS2 assessed as L-[3H]citrulline formation at 1 mM by liquid scintillation counting relative to control in presence of EDTA
Method in brief: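 NOS-II source: lung homogenate (0.1 g/mL, Tris/DTT/protease inhibitors, pH 7.6, 2500g supernatant) from male Wistar rats 6 h after iv LPS 10 mg/kg in saline. 10 µL sample incubated 30 min at 37 °C with 10 µM L-arginine plus 40 nM L-3H-arginine, H4-biopterin, FAD, CaCl2, 10 mM EDTA; NADPH started reaction. Compound 1 mM; three experiments in triplicate; mean ± SEM.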

Nitric oxide synthase 1 [2] = biological target: T1, Nitric oxide synthase 1 (Homo sapiens, UniProt P29475); experiment: Inhibition of NOS1
T1 sequence (P29475 whole entry): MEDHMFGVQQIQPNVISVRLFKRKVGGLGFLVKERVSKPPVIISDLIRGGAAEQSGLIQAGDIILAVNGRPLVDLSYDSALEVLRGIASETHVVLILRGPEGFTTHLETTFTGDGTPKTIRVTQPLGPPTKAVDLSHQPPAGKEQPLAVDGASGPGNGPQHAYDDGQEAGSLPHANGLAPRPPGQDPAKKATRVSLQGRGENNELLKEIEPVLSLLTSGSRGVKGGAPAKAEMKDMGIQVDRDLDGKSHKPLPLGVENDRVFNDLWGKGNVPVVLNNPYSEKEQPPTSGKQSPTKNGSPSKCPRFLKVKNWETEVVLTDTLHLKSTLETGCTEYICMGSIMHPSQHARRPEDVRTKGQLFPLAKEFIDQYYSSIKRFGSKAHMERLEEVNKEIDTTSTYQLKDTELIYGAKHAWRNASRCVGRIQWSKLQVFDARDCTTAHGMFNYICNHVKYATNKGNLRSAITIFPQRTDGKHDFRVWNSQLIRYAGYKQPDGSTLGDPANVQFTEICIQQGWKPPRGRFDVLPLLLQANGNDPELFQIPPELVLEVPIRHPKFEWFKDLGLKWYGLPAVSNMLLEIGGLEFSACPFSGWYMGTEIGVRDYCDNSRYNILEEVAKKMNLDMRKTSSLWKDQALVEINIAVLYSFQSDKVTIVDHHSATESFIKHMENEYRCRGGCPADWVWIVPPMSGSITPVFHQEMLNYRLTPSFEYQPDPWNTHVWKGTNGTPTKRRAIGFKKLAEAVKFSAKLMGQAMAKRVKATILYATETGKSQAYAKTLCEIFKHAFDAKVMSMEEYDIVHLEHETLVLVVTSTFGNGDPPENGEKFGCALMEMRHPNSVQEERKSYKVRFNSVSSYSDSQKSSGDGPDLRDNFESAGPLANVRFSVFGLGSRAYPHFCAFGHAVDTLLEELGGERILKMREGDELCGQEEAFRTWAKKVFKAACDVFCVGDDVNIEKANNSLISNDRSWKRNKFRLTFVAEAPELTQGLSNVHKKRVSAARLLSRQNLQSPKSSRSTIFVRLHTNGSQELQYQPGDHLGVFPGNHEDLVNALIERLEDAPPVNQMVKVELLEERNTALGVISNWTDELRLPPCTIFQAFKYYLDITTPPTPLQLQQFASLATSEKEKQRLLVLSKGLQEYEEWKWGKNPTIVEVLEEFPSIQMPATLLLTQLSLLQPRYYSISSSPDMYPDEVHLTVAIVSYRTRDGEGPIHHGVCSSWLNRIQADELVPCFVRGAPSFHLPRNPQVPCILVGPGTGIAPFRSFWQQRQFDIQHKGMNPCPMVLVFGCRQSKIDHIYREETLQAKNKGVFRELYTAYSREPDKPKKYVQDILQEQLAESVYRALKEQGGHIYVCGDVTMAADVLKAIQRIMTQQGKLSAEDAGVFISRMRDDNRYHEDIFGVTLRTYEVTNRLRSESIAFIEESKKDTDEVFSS

Nitric oxide synthase 1 [3] = biological target: T1, Nitric oxide synthase 1; experiment: Inhibition of recombinant NOS1 assessed as citrulline formation
[4] = biological target: Nitric oxide synthase, inducible (Homo sapiens, UniProt P35228); experiment: Inhibition of NOS2
Chain of Nitric oxide synthase, inducible (P35228 whole entry): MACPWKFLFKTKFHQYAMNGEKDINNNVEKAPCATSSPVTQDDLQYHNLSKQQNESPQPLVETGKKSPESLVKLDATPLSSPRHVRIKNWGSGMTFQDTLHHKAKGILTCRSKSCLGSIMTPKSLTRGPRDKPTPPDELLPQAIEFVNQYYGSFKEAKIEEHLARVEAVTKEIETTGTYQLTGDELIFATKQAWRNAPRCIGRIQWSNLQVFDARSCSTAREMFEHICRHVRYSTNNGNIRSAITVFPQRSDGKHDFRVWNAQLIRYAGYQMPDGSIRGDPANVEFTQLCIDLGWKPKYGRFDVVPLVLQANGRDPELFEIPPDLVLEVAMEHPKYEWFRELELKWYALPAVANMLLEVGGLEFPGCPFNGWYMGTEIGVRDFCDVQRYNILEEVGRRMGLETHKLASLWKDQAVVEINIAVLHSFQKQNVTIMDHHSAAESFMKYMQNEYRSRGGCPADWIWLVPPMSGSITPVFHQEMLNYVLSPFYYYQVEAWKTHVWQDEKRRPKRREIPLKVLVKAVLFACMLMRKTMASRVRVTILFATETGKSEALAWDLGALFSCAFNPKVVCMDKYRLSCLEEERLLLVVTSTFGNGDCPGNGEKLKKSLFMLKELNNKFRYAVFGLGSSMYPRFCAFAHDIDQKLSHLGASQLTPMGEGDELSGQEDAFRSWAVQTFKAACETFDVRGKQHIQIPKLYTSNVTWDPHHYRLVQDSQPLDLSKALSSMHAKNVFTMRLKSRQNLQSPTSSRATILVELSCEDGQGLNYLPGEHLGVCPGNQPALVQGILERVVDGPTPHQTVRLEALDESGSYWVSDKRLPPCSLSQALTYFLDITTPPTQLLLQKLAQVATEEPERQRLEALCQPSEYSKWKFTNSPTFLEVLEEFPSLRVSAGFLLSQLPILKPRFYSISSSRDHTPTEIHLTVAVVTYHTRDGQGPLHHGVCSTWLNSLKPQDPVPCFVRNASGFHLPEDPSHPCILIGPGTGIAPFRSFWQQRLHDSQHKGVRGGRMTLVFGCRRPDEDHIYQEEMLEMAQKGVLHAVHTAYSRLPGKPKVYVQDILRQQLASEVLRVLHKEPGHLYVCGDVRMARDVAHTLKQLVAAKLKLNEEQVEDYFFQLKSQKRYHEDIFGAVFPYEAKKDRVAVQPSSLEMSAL
Method in brief: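 NOS-II source was lung homogenate (2500g supernatant) from male Wistar rats killed 6 h after iv LPS 10 mg/kg. Incubation ran 30 min at 37 °C, pH 7.6, with 10 µM L-arginine, 40 nM L-3H-arginine, cofactors and 0.75 mM NADPH, plus 10 mM EDTA to exclude NOS-I. Read-out was 3H-citrulline formed. Compounds were tested at 1 mM, or 0.1–1 mM for dose-response, in three experiments run in triplicate.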

[5] = biological target: Nitric oxide synthase, inducible (Rattus norvegicus) (UniProt Q06518); experiment: Inhibition of Wistar rat NOS2 assessed as enzyme activity at 1 mM by liquid scintillation counting relative to control in presence of EDTA; parameters: scale not given: the % may be the effect or the level left
Method in brief: (§1)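 Lung homogenate (0.1 g/mL, pH 7.6 Tris with protease inhibitors, 2500g supernatant) from male Wistar rats given 10 mg/kg LPS iv in saline 6 h before. L-3H-arginine (40 nM, plus 10 µM L-arginine) to L-3H-citrulline conversion, 0.75 mM NADPH, 30 min at 37 °C, 10 mM EDTA. Compound at 0.1, 0.5 or 1 mM. Three experiments in triplicate.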

[6] = biological target: Nitric oxide synthase, inducible (Rattus norvegicus) (UniProt Q06518); experiment: Inhibition of Wistar rat NOS2 assessed as enzyme activity at 0.1 mM by liquid scintillation counting relative to control in presence of EDTA; parameters: scale not given: the % may be the effect or the level left; method in brief: as §1
[7] = biological target: Nitric oxide synthase, inducible (Rattus norvegicus) (UniProt Q06518); experiment: Inhibition of Wistar rat NOS2 assessed as enzyme activity at 0.5 mM by liquid scintillation counting relative to control in presence of EDTA; parameters: scale not given: the % may be the effect or the level left; method in brief: as §1
[8] = biological target: Nitric oxide synthase, inducible (Rattus norvegicus) (UniProt Q06518); experiment: Inhibition of Wistar rat NOS2 assessed as L-[3H]citrulline formation by liquid scintillation counting relative to control in presence of EDTA; method in brief: as §1

Chain of Nitric oxide synthase, inducible (Rattus norvegicus) (Q06518 whole entry): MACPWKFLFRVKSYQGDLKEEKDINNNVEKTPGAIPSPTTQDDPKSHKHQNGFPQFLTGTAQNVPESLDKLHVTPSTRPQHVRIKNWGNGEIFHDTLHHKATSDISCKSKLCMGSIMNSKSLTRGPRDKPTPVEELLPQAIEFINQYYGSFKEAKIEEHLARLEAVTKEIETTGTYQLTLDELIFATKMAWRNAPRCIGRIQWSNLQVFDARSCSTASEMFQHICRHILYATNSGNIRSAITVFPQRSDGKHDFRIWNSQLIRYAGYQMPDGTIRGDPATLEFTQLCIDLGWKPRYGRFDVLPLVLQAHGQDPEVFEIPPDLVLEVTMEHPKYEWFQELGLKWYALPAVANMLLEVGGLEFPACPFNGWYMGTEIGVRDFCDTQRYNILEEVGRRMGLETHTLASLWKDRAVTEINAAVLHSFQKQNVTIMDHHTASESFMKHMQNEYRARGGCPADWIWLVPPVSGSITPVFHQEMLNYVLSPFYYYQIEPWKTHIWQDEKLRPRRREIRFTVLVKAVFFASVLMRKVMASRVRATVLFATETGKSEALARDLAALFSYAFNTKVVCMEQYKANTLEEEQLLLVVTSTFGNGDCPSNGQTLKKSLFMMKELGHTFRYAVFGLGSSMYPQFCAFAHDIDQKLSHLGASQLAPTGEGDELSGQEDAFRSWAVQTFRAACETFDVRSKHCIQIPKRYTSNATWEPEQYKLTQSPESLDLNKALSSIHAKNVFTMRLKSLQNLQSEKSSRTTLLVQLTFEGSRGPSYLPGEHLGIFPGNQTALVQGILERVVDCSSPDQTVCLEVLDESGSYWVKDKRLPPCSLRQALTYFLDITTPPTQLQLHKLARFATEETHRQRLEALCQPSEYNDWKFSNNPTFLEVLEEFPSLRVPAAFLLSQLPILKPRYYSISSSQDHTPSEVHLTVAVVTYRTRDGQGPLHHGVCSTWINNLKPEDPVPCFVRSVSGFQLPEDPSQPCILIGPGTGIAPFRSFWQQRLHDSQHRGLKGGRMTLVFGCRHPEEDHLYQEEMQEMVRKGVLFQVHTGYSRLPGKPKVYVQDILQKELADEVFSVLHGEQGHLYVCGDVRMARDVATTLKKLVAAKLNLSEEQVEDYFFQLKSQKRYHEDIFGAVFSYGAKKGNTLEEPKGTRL

SMILES | inhibition [1] | IC50 (Nitric oxide synthase 1 [2]) | other results
Cn1ncc2cccc([N+](=O)[O-])c21 | 25% | – | –
O=C1CCCc2[nH]ncc21 | 23% | – | –
Ic1ccc2[nH]ncc2c1 | – | 37 µM | –
Oc1n[nH]c2c(F)c(F)c(F)c(F)c12 | 6% | – | –
Clc1ccc2[nH]ncc2c1 | – | 59 µM | –
Nc1ccc2[nH]ncc2c1 | – | – | IC50 (Nitric oxide synthase 1 [3]): > 1000 µM
Clc1ccc2cn[nH]c2c1 | – | 22 µM | –
Cc1n[nH]c2c1C(=O)CCC2 | 4% | – | –
O=[N+]([O-])c1ccc2c(Cl)n[nH]c2c1 | – | 158 µM | –
Fc1c(F)c(F)c(-c2n[nH]c3c(F)c(F)c(F)c(F)c23)c(F)c1F | 80% | – | IC50 [4]: 400 µM; Activity [5]: 20%; Activity [6]: 90%; Activity [7]: 58%; inhibition [8]: Dose-dependent effect
Clc1n[nH]c2ccccc12 | – | – | IC50 (Nitric oxide synthase 1 [3]): 100 µM
Cn1nc2c([N+](=O)[O-])cccc2c1Br | 7% | – | –
Ic1cccc2[nH]ncc12 | – | 17 µM | –
Cn1cc2cccc([N+](=O)[O-])c2n1 | 36% | – | –
Nc1ccc2cn[nH]c2c1 | – | – | IC50 (Nitric oxide synthase 1 [3]): > 1000 µM
Brc1ccc2cn[nH]c2c1 | – | 4.3 µM | –
O=[N+]([O-])c1cccc2cn[nH]c12 [7-NITROINDAZOLE] | 84% | – | IC50 [4]: 5.8 µM
CC12CCC(C3C=NN=C31)C2(C)C (racemic) | 20% | – | –
O=[N+]([O-])c1cccc2c(Br)n[nH]c12 | 97% | 0.17 µM | IC50 [4]: 0.29 µM

SMILES | inhibition [1] | IC50 (Nitric oxide synthase 1 [2]) | other results
Nc1cccc2cn[nH]c12 | – | – | IC50 (Nitric oxide synthase 1 [3]): 115 µM
Clc1cccc2cn[nH]c12 | – | 4.2 µM | –
O=[N+]([O-])c1cccc2[nH]ncc12 | – | 3.1 µM | –
Brc1cccc2cn[nH]c12 | – | 14 µM | –
Fc1c(F)c(F)c2c(C(F)(F)F)n[nH]c2c1F | 21% | – | –
CCc1n[nH]c2ccccc12 | – | – | IC50 (Nitric oxide synthase 1 [3]): 310 µM
Cc1n[nH]c2c(F)c(F)c(F)c(F)c12 | 83% | – | –
Brc1ccc2[nH]ncc2c1 | – | 72 µM | –
Cn1nc(Br)c2cccc([N+](=O)[O-])c21 | 10% | – | –
Cc1n[nH]c2c1C(=O)CC(C)(C)C2 | 22% | – | –
Clc1cccc2[nH]ncc12 | – | 44 µM | –
Brc1cccc2[nH]ncc12 | – | 2.4 µM | –
O=[N+]([O-])c1ccc2cn[nH]c2c1 | – | 32 µM | –
O=[N+]([O-])c1ccc2[nH]ncc2c1 | – | 47 µM | –
O=c1[nH][nH]c2ccccc12 | – | – | IC50 (Nitric oxide synthase 1 [3]): > 1000 µM
CC1(C)CC(=O)c2cn[nH]c2C1 | 2% | – | –
c1ccc2[nH]ncc2c1 [INDAZOLE] | – | – | IC50 (Nitric oxide synthase 1 [3]): 178 µM
Fc1c(F)c(F)c2c(-c3ccccc3)n[nH]c2c1F | 37% | – | –
